Test results published in ChEMBL document CHEMBL1268956, “3-Urea-1-(phenylmethyl)-pyridones as novel, potent, and selective EP3 receptor antagonists” (Bioorg Med Chem Lett, 2010).

Legend:
[1] = target: T1, Prostaglandin E2 receptor EP3 subtype (Rattus norvegicus, UniProt P34980); experiment: Inhibition of rat EP3 receptor
T1 sequence (P34980 whole entry): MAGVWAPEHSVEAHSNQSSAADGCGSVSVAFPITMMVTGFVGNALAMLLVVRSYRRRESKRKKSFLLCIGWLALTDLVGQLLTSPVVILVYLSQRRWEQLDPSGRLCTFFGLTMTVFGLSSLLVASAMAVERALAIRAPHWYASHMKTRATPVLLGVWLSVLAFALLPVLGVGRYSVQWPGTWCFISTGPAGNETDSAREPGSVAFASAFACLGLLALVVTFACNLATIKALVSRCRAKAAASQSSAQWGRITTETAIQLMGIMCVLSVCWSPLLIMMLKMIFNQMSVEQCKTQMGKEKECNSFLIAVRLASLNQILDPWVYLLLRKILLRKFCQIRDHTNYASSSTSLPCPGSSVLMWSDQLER

[2] = target: T2, Cytochrome P450 1A2 (Homo sapiens, UniProt P05177); experiment: Inhibition of CYP1A2; assay type: ADME
T2 sequence (P05177 whole entry): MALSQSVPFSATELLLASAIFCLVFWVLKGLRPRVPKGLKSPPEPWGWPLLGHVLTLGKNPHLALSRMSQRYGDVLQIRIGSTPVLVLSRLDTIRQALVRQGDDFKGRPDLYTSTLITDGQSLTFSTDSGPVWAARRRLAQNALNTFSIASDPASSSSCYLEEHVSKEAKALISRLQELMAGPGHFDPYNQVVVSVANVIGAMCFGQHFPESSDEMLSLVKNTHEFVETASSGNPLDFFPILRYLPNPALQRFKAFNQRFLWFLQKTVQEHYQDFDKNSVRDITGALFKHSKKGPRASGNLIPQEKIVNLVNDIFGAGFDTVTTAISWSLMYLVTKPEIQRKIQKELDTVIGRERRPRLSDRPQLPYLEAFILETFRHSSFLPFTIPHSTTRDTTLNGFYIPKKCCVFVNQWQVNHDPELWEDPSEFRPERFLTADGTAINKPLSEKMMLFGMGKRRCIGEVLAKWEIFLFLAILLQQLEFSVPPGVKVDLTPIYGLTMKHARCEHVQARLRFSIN

[3] = target: Prostaglandin E2 receptor EP2 subtype (Homo sapiens, UniProt P43116); experiment: Displacement of radioligand from human EP2 receptor
[4] = target: T3, Thromboxane A2 receptor (Homo sapiens, UniProt P21731); experiment: Displacement of radioligand from human TP receptor
T3 sequence (P21731 whole entry): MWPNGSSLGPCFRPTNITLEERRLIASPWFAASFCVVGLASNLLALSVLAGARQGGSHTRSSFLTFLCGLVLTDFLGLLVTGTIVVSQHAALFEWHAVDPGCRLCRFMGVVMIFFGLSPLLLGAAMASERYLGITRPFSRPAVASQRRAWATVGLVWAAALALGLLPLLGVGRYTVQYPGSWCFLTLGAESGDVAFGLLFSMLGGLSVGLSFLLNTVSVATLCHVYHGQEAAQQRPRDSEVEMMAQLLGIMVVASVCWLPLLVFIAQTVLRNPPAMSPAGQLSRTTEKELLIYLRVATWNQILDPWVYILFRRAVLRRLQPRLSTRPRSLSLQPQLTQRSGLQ

[5] = target: Prostaglandin D2 receptor (Homo sapiens) (UniProt Q13258); experiment: Displacement of radioligand from human DP receptor
[6] = target: Prostaglandin E2 receptor EP4 subtype (Homo sapiens, UniProt P35408); experiment: Displacement of radioligand from human EP4 receptor
[7] = target: T4, Prostaglandin E2 receptor EP1 subtype (Homo sapiens, UniProt P34995); experiment: Displacement of radioligand from human EP1 receptor
T4 sequence (P34995 whole entry): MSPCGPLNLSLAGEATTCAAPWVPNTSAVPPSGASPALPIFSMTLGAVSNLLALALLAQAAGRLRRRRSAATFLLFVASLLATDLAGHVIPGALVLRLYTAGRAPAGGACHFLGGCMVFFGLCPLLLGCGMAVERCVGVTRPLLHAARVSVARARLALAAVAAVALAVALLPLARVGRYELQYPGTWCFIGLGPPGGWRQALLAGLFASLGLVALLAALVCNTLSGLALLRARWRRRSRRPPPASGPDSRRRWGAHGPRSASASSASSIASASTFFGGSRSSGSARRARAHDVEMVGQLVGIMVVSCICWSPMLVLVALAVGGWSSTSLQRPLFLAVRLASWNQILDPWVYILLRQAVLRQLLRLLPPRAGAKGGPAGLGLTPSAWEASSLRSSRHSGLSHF

[8] = target: Prostaglandin G/H synthase 1 (Homo sapiens, UniProt P23219); experiment: Inhibition of human COX1 in human whole blood by ELISA; assay type: tissue-based
In short: (§1)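 Human whole blood; COX1 and COX2 inhibition read out in ELISA format.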

[9] = target: T5, Prostaglandin E2 receptor EP3 subtype (Homo sapiens, UniProt P43115); experiment: Antagonist activity at human EP3 receptor expressed in human U2OS cells assessed as inhibition of PGE2-induced intracellular calcium mobilization by FLIPR assay; assay type: functional, cell-based
T5 sequence (P43115 whole entry): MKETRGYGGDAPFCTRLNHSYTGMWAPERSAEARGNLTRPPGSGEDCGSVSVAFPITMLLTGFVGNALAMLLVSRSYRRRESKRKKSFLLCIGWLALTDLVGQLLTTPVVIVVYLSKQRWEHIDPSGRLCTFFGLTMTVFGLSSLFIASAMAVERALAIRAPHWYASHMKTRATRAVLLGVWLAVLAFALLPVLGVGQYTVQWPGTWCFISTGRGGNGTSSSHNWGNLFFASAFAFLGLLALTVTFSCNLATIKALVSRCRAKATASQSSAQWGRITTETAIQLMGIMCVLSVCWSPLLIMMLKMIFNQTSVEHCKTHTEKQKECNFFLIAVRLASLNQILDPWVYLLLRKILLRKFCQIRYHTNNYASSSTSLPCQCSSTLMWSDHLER

[10] = target: Prostaglandin F2-alpha receptor (Homo sapiens, UniProt P43088); experiment: Displacement of radioligand from human FP receptor
[11] = target: T6, Prostaglandin G/H synthase 2 (Homo sapiens, UniProt P35354); experiment: Inhibition of human COX2 in human whole blood by ELISA; assay type: tissue-based; in short: as §1
T6 sequence (P35354 whole entry): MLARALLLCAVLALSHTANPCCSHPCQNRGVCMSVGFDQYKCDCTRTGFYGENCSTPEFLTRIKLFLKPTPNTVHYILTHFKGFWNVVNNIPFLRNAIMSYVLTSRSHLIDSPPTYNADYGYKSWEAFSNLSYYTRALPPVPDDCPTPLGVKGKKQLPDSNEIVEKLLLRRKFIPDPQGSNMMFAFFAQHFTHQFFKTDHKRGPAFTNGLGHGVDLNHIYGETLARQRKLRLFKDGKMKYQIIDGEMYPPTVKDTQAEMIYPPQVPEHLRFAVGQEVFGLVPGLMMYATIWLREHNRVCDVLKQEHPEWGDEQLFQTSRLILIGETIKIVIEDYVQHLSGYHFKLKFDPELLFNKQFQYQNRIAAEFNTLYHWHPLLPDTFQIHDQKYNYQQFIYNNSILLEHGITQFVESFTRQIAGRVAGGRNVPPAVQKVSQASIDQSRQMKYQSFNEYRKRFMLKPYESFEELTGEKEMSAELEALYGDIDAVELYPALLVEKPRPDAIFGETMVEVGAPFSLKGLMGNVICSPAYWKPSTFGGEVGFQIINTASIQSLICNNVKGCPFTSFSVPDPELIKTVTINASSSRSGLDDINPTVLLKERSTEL

Sequence of Prostaglandin E2 receptor EP2 subtype (P43116 whole entry): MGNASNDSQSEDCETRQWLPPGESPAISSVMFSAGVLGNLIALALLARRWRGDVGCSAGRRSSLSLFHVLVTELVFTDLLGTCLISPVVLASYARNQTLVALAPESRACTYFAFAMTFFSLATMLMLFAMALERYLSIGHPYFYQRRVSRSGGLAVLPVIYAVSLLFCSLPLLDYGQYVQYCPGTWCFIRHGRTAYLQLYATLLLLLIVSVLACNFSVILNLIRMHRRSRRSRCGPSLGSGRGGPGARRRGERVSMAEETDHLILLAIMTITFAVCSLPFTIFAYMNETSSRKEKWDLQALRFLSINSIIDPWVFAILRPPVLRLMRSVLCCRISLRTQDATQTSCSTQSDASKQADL
Sequence of Prostaglandin G/H synthase 1 (P23219 whole entry): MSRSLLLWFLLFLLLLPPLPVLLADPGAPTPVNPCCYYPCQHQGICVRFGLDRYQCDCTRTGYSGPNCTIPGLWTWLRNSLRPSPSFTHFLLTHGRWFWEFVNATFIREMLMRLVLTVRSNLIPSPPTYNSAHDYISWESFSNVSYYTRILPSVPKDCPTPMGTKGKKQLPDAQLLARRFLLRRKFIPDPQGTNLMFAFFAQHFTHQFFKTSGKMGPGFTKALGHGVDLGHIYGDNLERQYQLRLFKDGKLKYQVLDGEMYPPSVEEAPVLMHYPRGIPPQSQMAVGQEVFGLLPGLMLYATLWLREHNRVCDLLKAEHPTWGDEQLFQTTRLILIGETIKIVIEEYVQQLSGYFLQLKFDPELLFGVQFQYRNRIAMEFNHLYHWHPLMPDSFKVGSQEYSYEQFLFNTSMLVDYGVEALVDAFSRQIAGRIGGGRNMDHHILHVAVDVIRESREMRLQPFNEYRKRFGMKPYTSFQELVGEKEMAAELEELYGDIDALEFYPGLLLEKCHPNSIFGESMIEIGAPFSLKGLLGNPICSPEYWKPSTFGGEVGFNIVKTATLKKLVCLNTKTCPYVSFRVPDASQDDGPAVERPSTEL
Sequence of Prostaglandin E2 receptor EP4 subtype (P35408 whole entry): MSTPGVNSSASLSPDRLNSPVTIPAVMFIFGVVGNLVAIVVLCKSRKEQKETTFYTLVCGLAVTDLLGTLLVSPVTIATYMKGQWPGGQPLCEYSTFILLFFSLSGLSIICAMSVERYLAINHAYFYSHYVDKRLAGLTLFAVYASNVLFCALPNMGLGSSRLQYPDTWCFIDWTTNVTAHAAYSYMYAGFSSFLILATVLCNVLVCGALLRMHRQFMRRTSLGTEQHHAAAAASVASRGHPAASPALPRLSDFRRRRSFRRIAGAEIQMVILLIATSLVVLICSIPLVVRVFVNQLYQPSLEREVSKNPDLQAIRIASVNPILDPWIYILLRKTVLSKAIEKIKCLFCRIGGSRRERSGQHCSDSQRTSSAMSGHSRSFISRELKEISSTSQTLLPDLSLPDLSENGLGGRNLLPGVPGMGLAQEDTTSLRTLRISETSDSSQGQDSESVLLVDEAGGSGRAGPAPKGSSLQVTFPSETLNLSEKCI
Sequence of Prostaglandin F2-alpha receptor (P43088 whole entry): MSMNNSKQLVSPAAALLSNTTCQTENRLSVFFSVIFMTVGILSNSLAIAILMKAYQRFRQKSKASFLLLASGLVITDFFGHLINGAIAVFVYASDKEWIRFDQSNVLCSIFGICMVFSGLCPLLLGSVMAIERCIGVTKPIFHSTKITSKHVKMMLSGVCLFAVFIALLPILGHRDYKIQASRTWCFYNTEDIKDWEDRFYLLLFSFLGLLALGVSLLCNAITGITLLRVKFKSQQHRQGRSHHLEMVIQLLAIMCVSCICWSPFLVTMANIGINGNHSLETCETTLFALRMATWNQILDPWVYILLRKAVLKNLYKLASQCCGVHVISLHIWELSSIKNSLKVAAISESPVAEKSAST
Sequence of Prostaglandin D2 receptor (Homo sapiens) (Q13258 whole entry, looked up): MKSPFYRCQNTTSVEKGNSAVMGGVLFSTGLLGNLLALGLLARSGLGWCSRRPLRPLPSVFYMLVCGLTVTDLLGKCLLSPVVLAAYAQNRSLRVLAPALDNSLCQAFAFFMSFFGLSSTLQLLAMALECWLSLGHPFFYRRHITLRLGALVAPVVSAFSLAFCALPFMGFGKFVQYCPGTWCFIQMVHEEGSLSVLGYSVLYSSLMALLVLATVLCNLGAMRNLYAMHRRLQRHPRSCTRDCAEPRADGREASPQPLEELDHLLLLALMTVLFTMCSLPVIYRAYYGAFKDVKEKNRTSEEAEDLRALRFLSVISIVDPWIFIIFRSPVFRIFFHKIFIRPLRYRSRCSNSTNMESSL

Ki [1]: 0.158 µM
Ki [2]: 2 µM
Ki [3]: > 10 µM
Ki [4]: > 10 µM
pKi [5]: < 5
Ki [6]: > 10 µM
Ki [7]: > 10 µM
Ki [8]: > 100 µM
Ki [9]: 0.0501 µM
Ki [10]: > 10 µM
Ki [11]: > 100 µM
Structure (SMILES): CCc1cccc(NC(=O)Nc2cccn(Cc3ccccc3Cl)c2=O)c1
